This is a sample that favours compounds with a hit; in the whole collection about 4% have one here.
Insulin prom inh: inhibitors of insulin promoter-driven GFP, primary screen, imaging, TRM-6 cells (human fetal islet line), eGFP reporter, cell count; reporter expression induced with tamoxifen; inhibition, % at 2 µM; 130,000 compounds, 0.9% hits;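 active means inhibition above the mean plus 3 SD, with well images judged a real hit on visual review, cut at about 60% in these data, passing the limit was not always enough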
Yeast lifespan up: compounds extending yeast replicative lifespan, primary screen, S. cerevisiae, OD615; S. cerevisiae growth with nicotinamide; deaD strain in restrictive glucose medium; inhibition of the nicotinamide effect, % at 10 µM; 130,000 compounds, 0.68% hits;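 active means inhibition above a set limit, placed 3 SD over the median of all compounds, cut at about 26% in these data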
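System: DeaD-strain S. cerevisiae / Buffer or medium: CSMM-D, restrictive glucose (dextrose) synthetic minimal medium / Probe or stimulus: nicotinamide, 1.5 mM, co-present with compound / Compound: one concentration, 10 µM, DMSO 0.25% / Incubation: 48 h compound exposure at 30 °C, humidified / Technique: optical density (absorbance) at 615 nm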
Measles CPE: compounds protecting cells from measles virus cytopathic effect, primary screen, measles RdRp inhibitor project, single point, MLSMR library, absorbance | Measles virus-infected cells, CPE protection | protection (pct of control), % at 4 µM | 140,000 compounds, 1.5% hits | AID 841, 2007; in the data active means protection mostly above about 24%, no sharp cut-off; inactive means mostly below about 26%
MDM2 E3 inh: MDM2-luciferase reporter signal enhancers, primary screen, MDM2 E3 ligase inhibitor project, cell-based, luminescence, 1536-well; 210,000 compounds, 0.11% hits; cell-based MDM2 ubiquitination luciferase reporter, 2 h; 0 = plate control, 100 = twice control, blank-subtracted; signal enhancement, % at 5 µM;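 active means signal enhancement of 30% or more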;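 further: luminescence tracks abundance of the self-degrading MDM2-luciferase fusion protein; higher signal means inhibition of MDM2 E3 ligase activity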
Target sequence (Q00987 whole entry, looked up, the tested form may be a part): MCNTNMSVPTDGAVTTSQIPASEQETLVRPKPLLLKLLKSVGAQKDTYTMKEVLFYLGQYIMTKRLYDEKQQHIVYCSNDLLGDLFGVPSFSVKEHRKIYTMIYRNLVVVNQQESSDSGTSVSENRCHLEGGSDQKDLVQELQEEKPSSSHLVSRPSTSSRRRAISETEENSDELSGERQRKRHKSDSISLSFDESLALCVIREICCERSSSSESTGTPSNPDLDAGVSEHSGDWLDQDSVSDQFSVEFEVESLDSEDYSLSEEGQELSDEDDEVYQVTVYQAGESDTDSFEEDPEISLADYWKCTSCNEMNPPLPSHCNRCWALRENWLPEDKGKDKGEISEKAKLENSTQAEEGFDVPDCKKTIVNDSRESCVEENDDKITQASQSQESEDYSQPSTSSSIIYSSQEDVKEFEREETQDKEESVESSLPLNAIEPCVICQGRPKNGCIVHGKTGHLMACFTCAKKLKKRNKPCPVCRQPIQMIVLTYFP
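Timing – 2 h compound exposure at 37 °C · Assay system – mammalian cells stably expressing self-ubiquitinating, self-degrading MDM2 E3–luciferase fusion · Amount – 2000 cells seeded into each well · Measure – % luminescence enhancement versus blank-corrected plate control mean · Measured by – SteadyLite luminescence, 15 min reagent step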
BB579 growth dn: growth inhibitors of yeast BB579 in restrictive medium, primary screen, yeast lifespan-shortening project, S. cerevisiae | 140,000 compounds, 0.51% hits | AID 804, 2007 | OD615, 48 h | inhibition, % at 10 µM;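 active means inhibition above a set limit, 3 SD over the mean compound inhibition, cut at about 44% in these data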
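Test system: DeaD yeast strain BB579 / Buffer or medium: restrictive glucose-based CSMM-D medium / Doses: single 10 µM dose / Schedule: 4 h cell preincubation, 48 h compound exposure, 30 °C humidified / Technique: culture absorbance at 615 nm / Controls: amphotericin B positive control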
RAM network inh: inhibitors of the yeast RAM network, primary screen, dse1pr::URA3 reporter, 5-FOA selection. 190,000 compounds, 1.8% hits. AID 868, 2007. inhibition, % at 50 µM. S. cerevisiae dse1pr::URA3 reporter, 5-FOA growth OD615, 2 d; analog-sensitive cbk1-as2 kinase mutant strain;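 active means inhibition above a set limit, 3 SD over mean compound inhibition, cut at about 8.4% in these data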;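 further: inhibition rescues growth on 5-FOA so higher OD means more RAM inhibition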
A number is an active result; i = inactive; nt = not tested or not shown.

SMILES | Insulin prom inh | Yeast lifespan up | Measles CPE | MDM2 E3 inh | BB579 growth dn | RAM network inh
O=C(COc1ccc(/C=N/NC(=O)C(=O)N2CCCCCC2)cc1)Nc1ccccc1Cl | nt | i | i | i | i | i
Cc1ccc(S(=O)(=O)N2CCCCC2)cc1NC(=O)COC(=O)Cc1cccc(C(F)(F)F)c1 | i | i | i | i | i | 9.2
COc1cc(CNCc2ccccn2)ccc1OCc1cccc(Cl)c1 | i | i | i | i | i | i
CC(NCCN(C)C)C(=O)C12CC3CC(CC(C3)C1)C2 (stereo not given) | nt | nt | nt | i | nt | nt
Clc1ccc(OCCSc2ncccn2)cc1 | 66 | i | i | i | i | i
CCOC(=O)c1nnc(-c2ccccc2)nc1NCc1ccc(Cl)cc1 | i | i | i | i | i | 10.2
COc1ccc(C(=O)C23CC4CC(C2)CC(C(=O)c2ccc(OC)cc2)(C4)C3)cc1 | nt | nt | nt | i | nt | 9.1
Cn1c(Sc2ccc(Cl)cc2)c(C=O)c2ccccc21 | i | i | i | i | i | 9.8
COc1ccc(C(=O)NCC(=O)OCC(=O)c2cc(OC)c(OC)c(OC)c2)cc1OC | nt | i | 44 | i | i | i
COc1ccccc1/C=C/C(=O)c1cc(Br)ccc1OC(=O)c1ccco1 | i | nt | nt | nt | nt | nt
Cc1cc(C(=O)CSc2nnc(Nc3ccccc3)s2)c(C)n1CC1CCCO1 (stereo not given) | nt | i | i | 31 | i | i
CCCCCC(=O)N/N=C(\C)c1ccc(Cl)cc1 | 100 | i | i | i | i | i
CNC(=O)/C=C/c1cccc(C(F)(F)F)c1 | i | i | 52.9 | nt | i | i
CCSc1nc2ccccc2n1C(=O)/C=C\c1ccc(OC)c(OC)c1 | nt | i | i | 43 | i | i
Cn1nnnc1SCC(=O)N1c2ccccc2Sc2ccccc21 | i | i | i | i | i | i
CSc1ccccc1Sc1cc(C(=O)O)c2ccccc2n1 | i | i | nt | i | i | i
Cc1ccc(N2C(=O)CC3(CC4C=CC3C4)C2=O)cc1 (stereo not given) | nt | i | 53 | i | i | i
O=C(c1cc([N+](=O)[O-])[nH]n1)N1CCSCC1 | nt | nt | nt | i | nt | nt
COc1ccc(-c2ccnc3nc(N4CCN(c5ccccc5)CC4)nn23)cc1 | i | i | i | i | i | i
CCOC(=O)c1c(NC(=O)CSc2nnnn2CC)sc(C)c1C | nt | i | i | i | i | 8.9
CCCCCNC(=O)CCc1ccccc1 | i | nt | 53 | i | i | i
O=C(CCc1ccccc1)NCCCN1CCOCC1 | nt | 66 | i | i | i | i
COc1cc(/C=C2/CC/C(=C/c3ccc(O)c(OC)c3)C2=O)ccc1O | nt | nt | nt | i | nt | nt
c1ccc(Nc2nc(NCc3ccco3)c3ccccc3n2)cc1 | nt | nt | nt | i | nt | nt
CCn1nnnc1SCC(=O)N1c2ccccc2Sc2ccccc21 | nt | nt | 28.2 | i | i | i
SMILES | Insulin prom inh | Yeast lifespan up | Measles CPE | MDM2 E3 inh | BB579 growth dn | RAM network inh
COc1cccc(C2CC(c3ccc(C)cc3)n3nc(N)nc3N2)c1 (stereo not given) | i | i | i | i | i | i
CC(C)[C@H](NC(N)=O)C(=O)Nc1cccc(S(=O)(=O)N2CCOCC2)c1 | nt | nt | nt | i | nt | i
NS(=O)(=O)c1ccc(CNC(=S)Nc2ccc(Cl)c(Cl)c2)cc1 | nt | nt | nt | i | nt | i
O=C(O)C1Nc2c(O)cc(Cl)c([N+](=O)[O-])c2C2C=CCC12 (stereo not given) | i | nt | nt | i | nt | i
CCOC(=O)C1=Nc2ccccc2C1=[N+]=[N-] | nt | i | i | i | 100 | i
Cc1nn(C)c2ncc(C(N)=O)c(Oc3ccc(Cl)cc3)c12 | nt | nt | nt | i | nt | nt
CCC(=O)n1nc(-c2ccccc2)nc1NCc1ccccc1 | 86.0 | i | i | i | i | i
CN1CC=C2C(C#N)=C(N)C(C#N)(C#N)[C@H](c3cccc(Cl)c3)C2C1 (stereo not given in full) | i | i | i | i | i | i
CCCc1cc(C(F)(F)F)c(C#N)c(=O)[nH]1 | 67.9 | i | i | i | i | i
Cc1nn(Cc2ccccc2)c(Cl)c1C(=O)OCc1nnc(-c2ccc(Cl)cc2)o1 | nt | i | i | i | i | 8.6
Cc1ccc(S(=O)(=O)Oc2ccc(C3C4=C(CCCC4=O)N(CCC(=O)O)C4=C3C(=O)CCC4)cc2Cl)cc1 | i | i | i | i | i | 8.9
CC(=O)c1c(OC(=O)c2ccccc2)c2ccccc2n1C | nt | i | i | i | i | 8.4
Cc1ccc([N+](=O)[O-])cc1N/C=C1\CCCCC1=O | nt | nt | nt | i | nt | i
CC(C)c1nnc(NC(=O)CCC(=O)NCC2CCCO2)s1 (stereo not given) | nt | i | i | i | i | i
Cc1cc(SCC(=O)Nc2cccc(S(=O)(=O)NC3=NCCCCC3)c2)c(C)cc1Br | i | i | 27.6 | i | i | i
CCCc1nnc(SCC(=O)O)n1CC | nt | nt | nt | i | nt | nt
Cc1ccc(F)c(NC(=O)/C(C#N)=C(\O)c2ccc(C(C)(C)C)cc2)c1 | nt | nt | nt | i | nt | i
CCC(C)(C)n1nnnc1C(c1cc2cccc(C)c2[nH]c1=O)N1CCCC1 (stereo not given) | i | 36.3 | i | i | i | i
CN(CCC1CCCCO1)C(=O)CCc1nnc(C2CCCCC2)o1 (stereo not given) | nt | nt | nt | i | nt | i
Cc1ccc(O)c(C(=O)c2cc(C#N)c(=O)n(CC3CCCO3)c2)c1 (stereo not given) | i | i | i | i | i | i
O=C(Nc1cccc(C(F)(F)F)c1)N1CCC(c2nc(-c3ccc(F)cc3)no2)CC1 | nt | i | i | i | i | 10.0
O=C(Nc1cc(SCCO)cc([N+](=O)[O-])c1)c1ccc(Br)o1 | i | i | i | i | i | i
CCOC(=O)CSc1nc2ccccc2c(=O)n1C | i | i | i | i | i | i
CCOC(=O)c1cc(NC(=O)c2ccccc2)c(=O)n2c1oc1ccccc12 | nt | nt | nt | i | nt | i
O=S(=O)(Nc1c(S(=O)(=O)c2ccccc2)c2nc3ccccc3nc2n1C1CCCCC1)c1ccccc1 | nt | 27 | i | i | i | i
SMILES | Insulin prom inh | Yeast lifespan up | Measles CPE | MDM2 E3 inh | BB579 growth dn | RAM network inh
COc1cc(C(c2sc3nc(C)nn3c2O)N2CCOCC2)cc(OC)c1OC (stereo not given) | nt | i | i | i | i | i
CCOC(=O)CNC(=O)C12CC3CC(C1)CC(c1ccc(C)cc1)(C3)C2 | i | nt | nt | i | nt | i
COc1cc(CN(C)Cc2ccccc2)cc(OC)c1O | i | i | i | i | i | i
CC(=O)Nc1ccc2nc(-c3ccco3)[nH]c2c1 | i | nt | nt | i | nt | i
CCn1c(NCc2ccccc2NS(=O)(=O)c2ccc(C)cc2)nc2ccccc21 | i | i | i | i | i | i
Cc1c(C(=O)N2CCN(c3ccccn3)CC2)oc2ccccc12 | i | i | i | i | i | i
Cc1cc2ccc(C)c(C)c2nc1SCC(=O)c1cccs1 | i | i | 32 | i | i | 8.6

Screens (PubChem BioAssay)
